Experimental data from ChEMBL document CHEMBL3124843, “Synthesis, cytostatic, antimicrobial, and anti-HCV activity of 6-substituted 7-(het)aryl-7-deazapurine ribonucleosides” (J Med Chem, 2014).
Activity calls are given as the source filed them. The rule behind the calls is not given here.

How the values were obtained:
CCRF-CEM [1] = assay: Inhibition of RNA synthesis in human CCRF-CEM cells assessed as BrU-positive cells at IC50 after 24 hrs by propidium iodide staining-based flow cytometric analysis (reference value: 43.3%); assay type: functional; set-up: scale not given: the % may be the effect or the level left
CCRF-CEM [2] = assay: Cell cycle arrest in human CCRF-CEM cells assessed as accumulation at G2/M phase at IC50 after 24 hrs by propidium iodide staining-based flow cytometric analysis (reference value: 14.2%); assay type: functional
CCRF-CEM [3] = assay: Cell cycle arrest in human CCRF-CEM cells assessed as accumulation at sub-G1 phase at IC50 after 24 hrs by propidium iodide staining-based flow cytometric analysis (reference value: 9.6%); assay type: functional
[4] = Cytotoxicity against human HuH7 cells infected with Hepatitis C virus subtype 2a; assay type: cell-based, Huh-7
Hepatitis C virus [5] = assay: Antiviral activity against Hepatitis C virus subtype 2a infected in human HuH7 cells; assay type: functional, organism-based, Hepacivirus hominis; conditions: genotype 2a, Huh-7
[6] = Cytotoxicity against human HuH7 cells infected with Hepatitis C virus subtype 1b; assay type: cell-based, Huh-7
Hepatitis C virus [7] = assay: Antiviral activity against Hepatitis C virus subtype 1b infected in human HuH7 cells; assay type: functional, organism-based, Hepacivirus hominis; conditions: genotype 1b, Huh-7
Candida tropicalis = assay: Antifungal activity against Candida tropicalis after 48 hrs; assay type: functional, organism-based
Pichia kudriavzevii = assay: Antifungal activity against Candida crusei after 48 hrs; assay type: functional, organism-based
Candida parapsilosis = assay: Antifungal activity against Candida parapsilosis after 48 hrs; assay type: functional, organism-based
Candida albicans = assay: Antifungal activity against Candida albicans after 48 hrs; assay type: functional, organism-based
Pseudomonas aeruginosa [8] = assay: Antibacterial activity against multi-resistant Pseudomonas aeruginosa A/16575 after 24 hrs; assay type: functional, organism-based
Escherichia coli [9] = assay: Antibacterial activity against multi-resistant Escherichia coli C/16702 after 24 hrs; assay type: functional, organism-based
[10] = tested on: Staphylococcus haemolyticus; assay: Antibacterial activity against methicillin-resistant Staphylococcus haemolyticus A/16568 after 24 hrs; assay type: functional, organism-based
Staphylococcus aureus [11] = assay: Antibacterial activity against methicillin-resistant Staphylococcus aureus MRSA 4591 after 24 hrs; assay type: functional, organism-based
Pseudomonas aeruginosa [12] = assay: Antibacterial activity against Pseudomonas aeruginosa CCM 3955 after 24 hrs; assay type: functional, organism-based
Escherichia coli [13] = assay: Antibacterial activity against Escherichia coli CCM 3954 after 24 hrs; assay type: functional, organism-based
Staphylococcus aureus [14] = assay: Antibacterial activity against Staphylococcus aureus CCM 3953 after 24 hrs; assay type: functional, organism-based
Enterococcus faecalis = assay: Antibacterial activity against Enterococcus faecalis CCM 4224 after 24 hrs; assay type: functional, organism-based
[15] = Antiproliferative activity against human HeLaS3 cells after 72 hrs by XTT assay; assay type: functional, cell-based; conditions: HeLa S3, 72 h
In short: (§1)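 Antiproliferative test on HL-60 promyelocytic leukemia and HeLa S3 cervical carcinoma cells growing in liquid suspension.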

HL-60 = assay: Antiproliferative activity against human HL60 cells after 72 hrs by XTT assay; assay type: functional, cell-based; conditions: HL-60, 72 h; in short: as §1
HepG2 = assay: Antiproliferative activity against human HepG2 cells after 72 hrs by XTT assay; assay type: functional, cell-based; conditions: HepG2, 72 h
MRC5 = assay: Cytostatic activity against human MRC5 cells after 72 hrs by MTT assay; assay type: ADME, cell-based; conditions: MRC5, 72 h
In short: (§2)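 IC50 is the concentration that cuts cell growth by 50%, read by quantitative metabolic MTT staining after a 3-day treatment. The resistant sublines were made by raising the concentration of the cytotoxic drug step by step. CEM-DNR-bulk (daunorubicin-selected) stably overexpresses mrp-1. K562-TAX (paclitaxel-selected) expresses only mdr-1. HCT116p53−/− carries null p53 alleles. BJ and MRC-5 are nonmalignant fibroblasts.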

BJ = assay: Cytostatic activity against human BJ cells after 72 hrs by MTT assay; assay type: ADME, cell-based; in short: as §2
HCT-116 [16] = assay: Cytostatic activity against p53-deficient human HCT116 cells after 72 hrs by MTT assay; assay type: functional, cell-based; conditions: HCT-116, 72 h; in short: as §2
HCT-116 [17] = assay: Cytostatic activity against human HCT116 cells after 72 hrs by MTT assay; assay type: functional, cell-based; conditions: HCT-116, 72 h; in short: as §2
A549 = assay: Cytostatic activity against human A549 cells after 72 hrs by MTT assay; assay type: functional, cell-based; conditions: A549, 72 h; in short: as §2
K562 [18] = assay: Cytostatic activity against paclitaxel-resistant human K562 cells after 72 hrs by MTT assay; assay type: functional, cell-based; conditions: K562, 72 h; in short: as §2
K562 [19] = assay: Cytostatic activity against human K562 cells after 72 hrs by MTT assay; assay type: functional, cell-based; conditions: K562, 72 h; in short: as §2
[20] = Cytostatic activity against human CEM-DNR-bulk cells after 72 hrs by MTT assay; assay type: functional, cell-based; in short: as §2
CCRF-CEM [21] = assay: Cytostatic activity against human CCRF-CEM cells after 72 hrs by MTT assay; assay type: functional, cell-based; in short: as §2
CCRF-CEM [22] = assay: Mitotic arrest in human CCRF-CEM cells assessed as pH3Ser10-positive cells at IC50 after 24 hrs by propidium iodide staining-based flow cytometric analysis (reference value: 1.4%); assay type: functional
CCRF-CEM [23] = assay: Cell cycle arrest in human CCRF-CEM cells assessed as accumulation at G1 phase at IC50 after 24 hrs by propidium iodide staining-based flow cytometric analysis (reference value: 41%); assay type: functional

SMILES | Activity (CCRF-CEM [1]) [%] | CC50 [4] [µM] | EC50 (Hepatitis C virus [5]) [µM] | CC50 [6] [µM] | EC50 (Hepatitis C virus [7]) [µM] | Activity (Candida tropicalis) | Activity (Pichia kudriavzevii) | Activity (Candida parapsilosis) | Activity (Candida albicans) | Activity (Pseudomonas aeruginosa [8]) | Activity (Escherichia coli [9]) | Activity [10] | Activity (Staphylococcus aureus [11]) | Activity (Pseudomonas aeruginosa [12]) | Activity (Escherichia coli [13]) | Activity (Staphylococcus aureus [14]) | Activity (Enterococcus faecalis) | IC50 [15] [µM] | IC50 (HL-60) [µM] | IC50 (HepG2) [µM] | other results
COc1ncnc2c1c(-c1cccs1)cn2[C@@H]1O[C@H](CO)[C@@H](O)[C@H]1O | 0.1 | > 44 | > 44 | > 44 | 1.08 | inactive | inactive | inactive | inactive | inactive | inactive | inactive | inactive | inactive | inactive | inactive | inactive | 1.76 | 0.08 | 13.9 | Activity (CCRF-CEM [2]): 9.8%; Activity (CCRF-CEM [3]): 7.5%; IC50 (MRC5): 43.2 µM; IC50 (BJ): 62.8 µM; IC50 (HCT-116 [16]): 0.44 µM; IC50 (HCT-116 [17]): 0.08 µM; IC50 (A549): 4.85 µM; IC50 (K562 [18]): 6.2 µM; IC50 (K562 [19]): 0.07 µM; IC50 [20]: 12.1 µM; IC50 (CCRF-CEM [21]): 0.09 µM; Activity (CCRF-CEM [22]): 1.1%
CN(C)c1ncnc2c1c(-c1ccco1)cn2[C@@H]1O[C@H](CO)[C@@H](O)[C@H]1O | 0.4 | > 44 | 1.35 | > 44 | 1.49 | inactive | inactive | inactive | inactive | inactive | inactive | inactive | inactive | inactive | inactive | inactive | inactive | 1.19 | 0.22 | > 15 | Activity (CCRF-CEM [23]): 31%; IC50 (MRC5): > 100 µM; IC50 (BJ): > 100 µM; IC50 (HCT-116 [16]): 0.32 µM; IC50 (HCT-116 [17]): 0.25 µM; IC50 (A549): 4.6 µM; IC50 (K562 [18]): 1.28 µM; IC50 (K562 [19]): 0.15 µM; IC50 [20]: 3.14 µM; IC50 (CCRF-CEM [21]): 2.91 µM; Activity (CCRF-CEM [22]): 1.5%
COc1ncnc2c1c(-c1ccsc1)cn2[C@@H]1O[C@H](CO)[C@@H](O)[C@H]1O | 0.5 | > 44 | > 44 | > 44 | 0.55 | inactive | inactive | inactive | inactive | inactive | inactive | inactive | inactive | inactive | inactive | inactive | inactive | 3.35 | 0.13 | 0.43 | Activity (CCRF-CEM [3]): 75%; IC50 (MRC5): 75.3 µM; IC50 (BJ): 64.3 µM; IC50 (HCT-116 [16]): 0.14 µM; IC50 (HCT-116 [17]): 0.12 µM; IC50 (A549): 5.17 µM; IC50 (K562 [18]): 3.45 µM; IC50 (K562 [19]): 0.09 µM; IC50 [20]: 7.64 µM; IC50 (CCRF-CEM [21]): 2.57 µM; Activity (CCRF-CEM [22]): 2.9%
COc1ncnc2c1c(I)cn2[C@@H]1O[C@H](CO)[C@@H](O)[C@H]1O | 0.2 | > 44 | > 44 | > 44 | > 44 | inactive | inactive | inactive | inactive | inactive | inactive | inactive | inactive | inactive | inactive | inactive | inactive | 14.3 | 2.3 | > 20 | Activity (CCRF-CEM [3]): 6%; IC50 (MRC5): 63 µM; IC50 (BJ): 91 µM; IC50 (HCT-116 [16]): > 20 µM; IC50 (HCT-116 [17]): > 20 µM; IC50 (A549): > 20 µM; IC50 (K562 [18]): 14.8 µM; IC50 (K562 [19]): > 20 µM; IC50 [20]: > 20 µM; IC50 (CCRF-CEM [21]): 1.15 µM; Activity (CCRF-CEM [22]): 0.9%
C#Cc1cn([C@@H]2O[C@H](CO)[C@@H](O)[C@H]2O)c2ncnc(N(C)C)c12 | 8.6 | > 44 | 0.1 | > 44 | 0.07 | inactive | inactive | inactive | inactive | inactive | inactive | inactive | inactive | inactive | inactive | inactive | inactive | 0.81 | 0.29 | 1.32 | Activity (CCRF-CEM [3]): 8.9%; IC50 (MRC5): 36.1 µM; IC50 (BJ): 0.41 µM; IC50 (HCT-116 [16]): 0.29 µM; IC50 (HCT-116 [17]): 0.18 µM; IC50 (A549): 0.39 µM; IC50 (K562 [18]): 0.26 µM; IC50 (K562 [19]): 0.11 µM; IC50 [20]: 0.24 µM; IC50 (CCRF-CEM [21]): 0.09 µM; Activity (CCRF-CEM [22]): 1.3%
